Test results taken from ChEMBL document CHEMBL3871276, “Synthesis, antiamoebic and molecular docking studies of furan-thiazolidinone hybrids” (Eur J Med Chem, 2016).

Tests used:
[1] = tested on: Entamoeba histolytica; experiment: Antiamoebic activity against Entamoeba histolytica HM-1:IMSS trophozoites after 72 hrs by eosin staining based microdilution method; format: functional
Summary of the method: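 Trophozoites grown in Diamond TYIS-33 medium. Compounds in DMSO, 1 mg/mL stock, two-fold serial dilutions. 1.7 x 10⁴ organisms/well, plate gassed with nitrogen 10 min, 37 °C for 72 h. Wells washed with 0.9% NaCl, fixed with methanol, stained with 0.5% eosin for 15 min, dye released with 0.1 N NaOH, OD 490 nm. IC50 from linear regression of % inhibition vs log dose. Triplicate wells, repeated thrice.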

[2] = molecular target: T1, Thioredoxin reductase (Entamoeba histolytica, UniProt C4LW95); experiment: Inhibition of Entamoeba histolytica thioredoxin reductase
T1 sequence (C4LW95 whole entry): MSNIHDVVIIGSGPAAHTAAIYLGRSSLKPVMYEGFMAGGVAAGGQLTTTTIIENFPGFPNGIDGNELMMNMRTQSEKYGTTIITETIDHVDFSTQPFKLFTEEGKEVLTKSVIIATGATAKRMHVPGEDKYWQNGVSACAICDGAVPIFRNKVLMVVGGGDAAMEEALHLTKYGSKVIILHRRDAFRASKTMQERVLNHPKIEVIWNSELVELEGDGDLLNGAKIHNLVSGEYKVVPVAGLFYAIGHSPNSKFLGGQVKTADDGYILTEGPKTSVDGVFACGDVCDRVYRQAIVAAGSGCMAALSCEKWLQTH

[3] = Inhibition of Entamoeba histolytica O-acetyl-L-serine sulfohydrolase preincubated with enzyme followed by TNB substrate addition measured after 30 mins by UV-Visible spectrophotometric method; settings: in the assay text read “OAS substrate” for “TNB substrate”
Summary of the method: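 Recombinant EhOASS (90 μg) in 100 mM HEPES pH 7.0 with […], inhibitor 0.25–500 μM, preincubated 30 min at room temperature. Reaction started with O-acetyl-L-serine. TNB disappearance followed at 412 nm. % decrease in activity taken relative to the uninhibited reaction. IC50 from % inhibition vs log inhibitor concentration.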

[4] = Cytotoxicity against CHO cells assessed as reduction in cell viability after 48 hrs by MTT assay; format: toxicity, cell-based, Cricetulus griseus; settings: for IC50 at 48 h: Chinese hamster, CHO cells; for Activity: chinese hamster, cho, 48 h
Summary of the method: (§1)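 Chinese hamster ovary cells in RPMI with 10% FBS and 1% penicillin-streptomycin-neomycin. 5,000 cells/well, in triplicate, exposed to compound or vehicle DMSO at 37 °C, 5% CO2 for 48 h or 72 h. MTT (5 mg/mL in PBS) added for 4 h, formazan dissolved in DMSO, absorbance at 570 nm. Viability expressed as % of DMSO control.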

[5] = Cytotoxicity against CHO cells assessed as reduction in cell viability after 72 hrs by MTT assay; format: toxicity, cell-based, Cricetulus griseus; settings: for IC50 at 72 h: Chinese hamster, CHO cells; for Activity: chinese hamster, cho, 72 h; summary of the method: as §1
[6] = Cytotoxicity against CHO cells assessed as reduction in cell viability at 2.5 to 50 uM after 48 hrs by MTT assay; format: toxicity, cell-based, Cricetulus griseus; settings: chinese hamster; summary of the method: as §1
[7] = Cytotoxicity against CHO cells assessed as reduction in cell viability at 2.5 to 25 uM after 72 hrs by MTT assay; format: toxicity, cell-based, Cricetulus griseus; settings: chinese hamster; summary of the method: as §1
[8] = Cytotoxicity against CHO cells assessed as reduction in cell viability at 100 uM after 48 hrs by MTT assay; format: toxicity, cell-based, Cricetulus griseus; settings: chinese hamster; summary of the method: as §1
[9] = Cytotoxicity against CHO cells assessed as reduction in cell viability at 50 uM after 72 hrs by MTT assay; format: toxicity, cell-based, Cricetulus griseus; settings: chinese hamster; summary of the method: as §1

| SMILES | IC50 [1] | Ki [2] | Ki [3] | IC50 at 48 h [4] | Activity [4] | IC50 at 72 h [5] | Activity [5] | Activity [6] | Activity [7] | Activity [8] | Activity [9] |
| --- | --- | --- | --- | --- | --- | --- | --- | --- | --- | --- | --- |
| S=C(NCc1ccco1)Nc1ccccc1 | 8220 nM | – | – | – | – | – | – | – | – | – | – |
| O=C1/C(=C/c2ccc3c(c2)OCO3)S/C(=N\c2ccccc2)N1Cc1ccco1 | 2970 nM | 27 µM | 343 µM | – | – | – | – | – | – | – | – |
| CCOc1ccc(/C=C2\S/C(=N\c3ccccc3)N(Cc3ccco3)C2=O)cc1 | 2030 nM | 4.66 µM | 149 µM | – | – | – | – | – | – | – | – |
| O=C(CSc1nc(O)cc(=O)[nH]1)c1c[nH]c2ccccc12 | – | – | 25.6 µM | – | – | – | – | – | – | – | – |
| Cc1ccc(/C=C2\S/C(=N\c3ccccc3)N(Cc3ccco3)C2=O)cc1 | 1480 nM | 2.82 µM | – | 421 µM | Dose-dependent effect | 185 µM | Dose-dependent effect | Non-Toxic | Non-Toxic | – | – |
| O=C1CS/C(=N\c2ccccc2)N1Cc1ccco1 | 3570 nM | 337 µM | 2240 µM | – | – | – | – | – | – | – | – |
| O=C1/C(=C/c2ccccc2)S/C(=N\c2ccccc2)N1Cc1ccco1 | 2250 nM | 10.9 µM | 58 µM | – | – | – | – | – | – | – | – |
| O=C1/C(=C/c2ccc([N+](=O)[O-])cc2)S/C(=N\c2ccccc2)N1Cc1ccco1 | 2870 nM | 16.1 µM | 98.6 µM | – | – | – | – | – | – | – | – |
| CC(C)Oc1ccc(/C=C2\S/C(=N\c3ccccc3)N(Cc3ccco3)C2=O)cc1 | 2200 nM | 5.68 µM | 54.8 µM | – | – | – | – | – | – | – | – |
| O=C1/C(=C/c2ccc(Cl)cc2)S/C(=N\c2ccccc2)N1Cc1ccco1 | 2330 nM | 6.23 µM | 84.3 µM | – | – | – | – | – | – | – | – |
| O=C1/C(=C/c2cccc([N+](=O)[O-])c2)S/C(=N\c2ccccc2)N1Cc1ccco1 | 1950 nM | 3.56 µM | 46.8 µM | – | – | – | – | – | – | – | – |
| O=C1/C(=C/c2cccc(Cl)c2)S/C(=N\c2ccccc2)N1Cc1ccco1 | 1950 nM | 3.16 µM | 45.8 µM | – | – | – | – | – | – | – | – |
| Cc1ncc([N+](=O)[O-])n1CCn1cc(-c2ccccn2)nn1 | – | 2.88 µM | – | – | – | – | – | – | – | – | – |
| Cc1ncc([N+](=O)[O-])n1CCO [METRONIDAZOLE] | – | 3.3 µM | 42.6 µM | > 400 µM | – | 280 µM | – | Non-Toxic | Non-Toxic | – | – |

More lines, in order of falling Ki [2], values ahead:

| IC50 [1] | Ki [2] | Ki [3] | SMILES | IC50 at 48 h [4] | Activity [4] | IC50 at 72 h [5] | Activity [5] | Activity [6] | Activity [7] | Activity [8] | Activity [9] |
| --- | --- | --- | --- | --- | --- | --- | --- | --- | --- | --- | --- |
| 1350 nM | 2.07 µM | – | COc1ccc(/C=C2\S/C(=N\c3ccccc3)N(Cc3ccco3)C2=O)cc1 | > 400 µM | Dose-dependent effect | > 250 µM | Dose-dependent effect | Non-Toxic | Non-Toxic | – | – |
| 1240 nM | 1.05 µM | – | COc1cc(/C=C2\S/C(=N\c3ccccc3)N(Cc3ccco3)C2=O)cc(OC)c1OC | > 400 µM | Dose-dependent effect | > 250 µM | Dose-dependent effect | Non-Toxic | Non-Toxic | – | – |
| 1040 nM | 0.73 µM | – | O=C1/C(=C/c2ccc(O)cc2)S/C(=N\c2ccccc2)N1Cc1ccco1 | 400 µM | Dose-dependent effect | > 250 µM | Dose-dependent effect | Non-Toxic | Non-Toxic | – | – |
| 670 nM | 0.69 µM | – | COc1ccc(OC)c(/C=C2\S/C(=N\c3ccccc3)N(Cc3ccco3)C2=O)c1 | > 400 µM | Dose-dependent effect | > 250 µM | Dose-dependent effect | Non-Toxic | Non-Toxic | Non-Toxic | Non-Toxic |
| 470 nM | 0.68 µM | – | COc1ccc(/C=C2\S/C(=N\c3ccccc3)N(Cc3ccco3)C2=O)cc1OC | > 400 µM | Dose-dependent effect | > 250 µM | Dose-dependent effect | Non-Toxic | Non-Toxic | Non-Toxic | Non-Toxic |
| 270 nM | 0.39 µM | – | O=C1/C(=C/c2ccccn2)S/C(=N\c2ccccc2)N1Cc1ccco1 | > 400 µM | Dose-dependent effect | > 250 µM | Dose-dependent effect | Non-Toxic | Non-Toxic | Non-Toxic | Non-Toxic |
